PRMT1 inh – blocks human protein arginine methyltransferase 1 | actives 1.3% (n = 370,000) | inhibition, % at 2.79 µM | recombinant PRMT1, activity-based probe fluorescence polarization | Q99873;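 active means inhibition above about 21% made by adding two undisclosed values, limit read from the data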
RBBP9 inhibitor – inhibitors of human serine hydrolase RBBP9; inhibition, % at 7.94 µM; O75884; recombinant RBBP9, FP-Rh probe fluorescence polarization; actives 0.2% (n = 220,000);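 active means inhibition above the campaign mean of all tested compounds plus 3 SD, cut at about 14% in these data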;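 further: plate controls were DMSO wells with RBBP9 for no effect and wells lacking RBBP9 protein for full effect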
Target sequence (O75884 whole entry, looked up): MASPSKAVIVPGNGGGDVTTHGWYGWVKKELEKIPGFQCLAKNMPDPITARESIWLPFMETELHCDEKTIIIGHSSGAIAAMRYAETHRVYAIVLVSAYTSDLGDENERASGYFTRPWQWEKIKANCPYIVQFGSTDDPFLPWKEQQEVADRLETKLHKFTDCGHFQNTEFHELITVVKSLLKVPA
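Test system – recombinant human RBBP9 · Input – RBBP9 2.5 µM in dispensing solution, pre-mixing · Medium – Tris buffer pH 8.0, NaCl, Pluronic · Schedule – preincubation 30 min plus labeling 45 min at 25 °C · Measured by – fluorescence polarization · Measure – % inhibition · Controls – DMSO and no-protein wells · Replicates – one well per compound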
SIAE inh – inhibitors of human sialic acid acetylesterase SIAE | SIAE FP-Rh probe binding, fluorescence polarization | inhibition, % at 9.66 µM | actives 0.69% (n = 370,000);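 active means inhibition above a cutoff: mean of compounds within the control limits plus 3 SD of those, cut at about 17% in these data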;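 further: 0% = plate median of compound wells and 100% = probe without SIAE protein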
GSTO1 inh – counter-screen for RBBP9 inhibitors: inhibitors of human GSTO1. recombinant GSTO1, activity-based probe fluorescence polarization. inhibition, % at 5.96 µM. actives 1.1% (n = 300,000);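 active means inhibition above the campaign mean inhibition plus 3 SD, cut at about 35% in these data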;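 further: 0% = GSTO1-1 with DMSO and 100% = wells lacking GSTO1-1 enzyme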
Target sequence (P78417 whole entry, looked up): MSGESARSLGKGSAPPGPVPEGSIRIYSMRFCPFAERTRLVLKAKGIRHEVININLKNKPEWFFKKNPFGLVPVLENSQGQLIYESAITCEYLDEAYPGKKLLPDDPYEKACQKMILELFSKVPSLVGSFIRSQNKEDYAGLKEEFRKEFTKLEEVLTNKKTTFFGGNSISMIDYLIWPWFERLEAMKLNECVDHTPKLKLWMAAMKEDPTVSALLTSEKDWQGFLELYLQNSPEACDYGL
PAD4 FP inh – blocks human protein arginine deiminase 4; recombinant PAD4, RCA probe fluorescence polarization; inhibition, % at 6.36 µM; actives 0.41% (n = 330,000); AID 485272;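 active means percent inhibition above a cutoff equal to the mean of all tested compounds plus 3 SD, cut at about 15% in these data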;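 further: 0% = PAD4 with RCA probe and DMSO and 100% = probe without PAD4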
Starred values were filed as active, the others as inactive. This is a sample that favours compounds with a hit; in the whole collection about 2.7% have one here.

`CCOC(=O)C[n+]1c(C)sc2ccc(OC)cc21` gave RBBP9 inhibitor -18, GSTO1 inh 5 and PAD4 FP inh 18*.
O=C(N/N=C/c1ccc(O)c(O)c1)N/N=C/c1ccc(O)c(O)c1 was read as PRMT1 inh 24* and SIAE inh -12.
Cc1ccc(NC(=O)CCl)cc1S(=O)(=O)N1CCCCCC1 was read as PRMT1 inh -1, RBBP9 inhibitor -5, SIAE inh 0, GSTO1 inh 76* and PAD4 FP inh -4.
Screening COC(=O)c1c(C)noc1-c1snnc1C returned PRMT1 inh 5, RBBP9 inhibitor -2, SIAE inh -1, GSTO1 inh -3 and PAD4 FP inh 0.
`c1ccc(-c2nc3c(ccc4ccccc43)[nH]2)nc1` gave PRMT1 inh -4, RBBP9 inhibitor -3, SIAE inh 29*, GSTO1 inh -13 and PAD4 FP inh -1.
Screening O=[N+]([O-])c1ccc(-c2ccc(/C=N/Nc3nc(NCc4ccccc4)nc(N4CCOCC4)n3)o2)cc1 returned PRMT1 inh -2, RBBP9 inhibitor 0, SIAE inh 5, GSTO1 inh -14 and PAD4 FP inh -8.
Screening O=C(CNC(=O)c1ccco1)OCN1C(=O)c2ccccc2C1=O returned PRMT1 inh 4, RBBP9 inhibitor -3, SIAE inh -2, GSTO1 inh 37* and PAD4 FP inh -1.
CCOc1ccc(N2C(=O)CS/C2=C(\C(Cl)=C(Cl)Cl)[N+](=O)[O-])cc1 was read as RBBP9 inhibitor 0, GSTO1 inh 51* and PAD4 FP inh -19.
`O=C(CCl)N=c1sccn1Cc1ccccc1Cl` gave PRMT1 inh -1, RBBP9 inhibitor -7, SIAE inh -1, GSTO1 inh 102* and PAD4 FP inh -40.
`O=C1CCCC2=C1C(c1ccc(O)c(O)c1)c1c(ccc3ncccc13)N2` (centres undefined) gave PRMT1 inh 21*, RBBP9 inhibitor 10, SIAE inh 1, GSTO1 inh 75* and PAD4 FP inh -9.
Screening Cc1cc(C(=O)CSc2nc(N)cc(=O)[nH]2)c(C)n1CCc1ccc(F)cc1 returned PRMT1 inh 3, RBBP9 inhibitor -14, SIAE inh 1, GSTO1 inh -1 and PAD4 FP inh 32*.
`COC(=O)c1ccc2c(=O)n(CCCCCC(=O)NCc3ccccn3)c(=O)[nH]c2c1` gave PRMT1 inh -1, RBBP9 inhibitor -5, SIAE inh 1, GSTO1 inh -27 and PAD4 FP inh -2.
`Cc1cc(C(=O)CCl)c(C)n1CCc1ccc(Cl)cc1` gave PRMT1 inh -1, RBBP9 inhibitor -9, SIAE inh 4, GSTO1 inh 88* and PAD4 FP inh -2.
Screening Cc1ccc(CNC(=O)CN(c2ccc(C)cc2)S(=O)(=O)c2c(C)n[nH]c2C)cc1 returned PRMT1 inh 3, SIAE inh -2, GSTO1 inh 4 and PAD4 FP inh -1.
`Cc1cccc(NC(=S)NCc2cccn2C)c1` gave PRMT1 inh 5, RBBP9 inhibitor -3, SIAE inh 14, GSTO1 inh 37* and PAD4 FP inh 2.
Cc1cccc2cc(C(c3nnnn3Cc3ccccc3)N3CCN(c4ccccc4)CC3)c(=O)[nH]c12 (centres undefined) was read as PRMT1 inh -4, RBBP9 inhibitor -2, SIAE inh 1, GSTO1 inh -1 and PAD4 FP inh 1.
Screening Cc1ccc(Nc2ccc(C(N)=O)cc2[N+](=O)[O-])cc1C returned PRMT1 inh 2, RBBP9 inhibitor -5, SIAE inh 9, GSTO1 inh 4 and PAD4 FP inh 1.
COc1ccc(NC(=O)CSc2nc(O)cc(=O)n2-c2ccccc2OC)cc1 was read as RBBP9 inhibitor -20, GSTO1 inh 5 and PAD4 FP inh -3.
Screening C#CCSc1nnc(-c2sc(-c3ccccc3)nc2C)n1C returned PRMT1 inh 3, RBBP9 inhibitor -4, SIAE inh -1, GSTO1 inh 74* and PAD4 FP inh -5.
`COc1cc(/C=N/NC(=O)c2cccc(NC(=O)c3ccccc3C)c2)ccc1O` gave PRMT1 inh -2, SIAE inh 7, GSTO1 inh 3 and PAD4 FP inh -1.
Cc1ccc(SCC(=O)NC(=O)NCc2ccco2)cc1C was read as RBBP9 inhibitor -1.
For CCOc1ccc(C(=O)OC2CCCN(C)C2)cc1 (centres undefined) the results were PRMT1 inh -2, SIAE inh -5, GSTO1 inh 5 and PAD4 FP inh 3.
Screening c1ccc(-c2nc(-c3ccco3)n3ccccc23)cc1 returned PRMT1 inh 24*, RBBP9 inhibitor -8, SIAE inh 1, GSTO1 inh 5 and PAD4 FP inh -18.
Screening Nc1c(/C=C2/C=CC(=O)C(O)=C2)c(=O)nc2sc(CC(=O)N3CCCCC3)nn12 returned PRMT1 inh 1, SIAE inh 1, GSTO1 inh 41* and PAD4 FP inh 3.
COc1cccc(CNc2nc(NC(C)C)nc3ccsc23)c1OC was read as PRMT1 inh 3 and SIAE inh 5.
Screening O=C(C1CCCO1)N1CCN(Cc2c(O)ccc3ccccc23)CC1 (centres undefined) returned PRMT1 inh 23*, RBBP9 inhibitor 4, SIAE inh 3, GSTO1 inh -2 and PAD4 FP inh 1.
For COC(=O)CCCC1=CC2=C(c3ccccc3)C(=O)C(C)(OC(=O)C3CCCC3)C(=O)C2=CN1c1ccccc1 (centres undefined) the results were PRMT1 inh 1, SIAE inh 3, GSTO1 inh 35* and PAD4 FP inh -8.
`O=C(NC(=O)c1ccccc1)Nc1cccc(S(=O)(=O)N2CCCCC2)c1` gave PRMT1 inh 6, SIAE inh 0, GSTO1 inh 3 and PAD4 FP inh 0.
`COc1ccc(OC)c(S(=O)(=O)N2CCN(c3ccc(F)cc3)CC2)c1` gave PRMT1 inh 2 and SIAE inh -2.
For Cn1c(=O)[nH]c(=O)c2c1nc(N/N=C/C(Br)=C/c1ccccc1)n2CCO the results were PRMT1 inh 2, RBBP9 inhibitor -1, SIAE inh -1, GSTO1 inh 35* and PAD4 FP inh -1.
Screening COc1ccc(S[C@]2(C(=O)N3CCCC3)CC(=O)N[C@@H]2c2ccc(OC)cc2)cc1 returned PRMT1 inh 5 and SIAE inh -1.
`COc1ccc(Nc2ccc(OC)cc2)cc1` gave PRMT1 inh 6, RBBP9 inhibitor 6, SIAE inh 3, GSTO1 inh 36* and PAD4 FP inh 1.
